The results in this text go back to ChEMBL document CHEMBL1221199, “Structure-guided development of affinity probes for tyrosine kinases using chemical genetics” (Nat Chem Biol, 2007).

The structures appear in SMILES notation. Active and inactive are the calls of the source. The rule behind the calls is not given here.

The target of assay [1] is Tyrosine-protein kinase Fyn (Homo sapiens, UniProt P06241). Briefly: Inhibition of Fyn expressed in Escherichia coli C43 by radioactive phosphotransfer assay.
Sequence of Tyrosine-protein kinase Fyn (Homo sapiens, UniProt P06241) (P06241 whole entry): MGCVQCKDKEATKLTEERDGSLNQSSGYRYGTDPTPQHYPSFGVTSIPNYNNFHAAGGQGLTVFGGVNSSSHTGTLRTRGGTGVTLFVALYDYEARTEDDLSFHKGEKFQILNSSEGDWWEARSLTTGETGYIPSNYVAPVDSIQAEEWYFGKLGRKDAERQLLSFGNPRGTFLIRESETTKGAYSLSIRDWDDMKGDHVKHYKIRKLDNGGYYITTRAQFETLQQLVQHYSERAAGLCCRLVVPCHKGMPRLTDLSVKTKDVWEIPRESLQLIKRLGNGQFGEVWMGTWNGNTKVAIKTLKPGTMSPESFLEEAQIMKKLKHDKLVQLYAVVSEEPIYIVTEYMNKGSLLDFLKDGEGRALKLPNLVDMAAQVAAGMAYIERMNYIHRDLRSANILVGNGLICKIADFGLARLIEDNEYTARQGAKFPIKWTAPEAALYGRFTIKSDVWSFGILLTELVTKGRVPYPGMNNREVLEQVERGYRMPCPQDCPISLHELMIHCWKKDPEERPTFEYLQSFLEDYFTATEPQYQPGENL
Assay [2] concerns the target Tyrosine-protein kinase Fyn (Homo sapiens, UniProt P06241, T342G). Nature of the assay: Inhibition of Fyn T342G mutant expressed in Escherichia coli C43 by radioactive phosphotransfer assay.
Assay [3] can be described thus: Inhibition of c-src T338G/S345C double mutant by radioactive phosphotransfer assay. In outline: (§1)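 Kinase-domain c-Src variants (T338G, S345C, T338G/S345C) were made by site-directed mutagenesis and expressed in E. coli BL21(DE3) co-transformed with YopH, GroEL and trigger factor. Protein was quantified by A280 and stored at −80 °C. Radioactive phosphotransfer assays were run in triplicate across a range of inhibitor concentrations.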

The target of assay [4] is Tyrosine-protein kinase Fyn (Homo sapiens, UniProt P06241, S349C/T342G). Briefly: Inhibition of Fyn T342G/S349C double mutant expressed in Escherichia coli C43 by radioactive phosphotransfer assay.
Sequence of Tyrosine-protein kinase Fyn (Homo sapiens, UniProt P06241, S349C/T342G) (P06241 2-537 T342G/S349C limits assumed): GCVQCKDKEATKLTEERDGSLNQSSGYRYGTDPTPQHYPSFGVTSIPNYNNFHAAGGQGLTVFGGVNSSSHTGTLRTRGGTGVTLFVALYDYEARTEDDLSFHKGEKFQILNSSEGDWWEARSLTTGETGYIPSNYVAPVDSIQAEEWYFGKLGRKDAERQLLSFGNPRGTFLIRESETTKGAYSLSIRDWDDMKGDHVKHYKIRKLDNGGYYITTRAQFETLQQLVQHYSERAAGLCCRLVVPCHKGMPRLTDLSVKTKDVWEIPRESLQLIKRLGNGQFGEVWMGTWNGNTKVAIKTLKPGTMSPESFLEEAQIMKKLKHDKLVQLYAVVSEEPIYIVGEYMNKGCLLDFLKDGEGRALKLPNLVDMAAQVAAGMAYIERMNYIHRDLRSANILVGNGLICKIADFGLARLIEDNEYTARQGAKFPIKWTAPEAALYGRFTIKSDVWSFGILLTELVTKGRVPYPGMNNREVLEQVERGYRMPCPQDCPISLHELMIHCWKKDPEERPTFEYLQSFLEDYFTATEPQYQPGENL
Assay [5] concerns the target Tyrosine-protein kinase Fyn (Homo sapiens, UniProt P06241, S349C). Briefly: Inhibition of Fyn S349C mutant in expressed in Escherichia coli C43 by radioactive phosphotransfer assay.
Assay [6] has as its target Proto-oncogene tyrosine-protein kinase Src (Gallus gallus) (UniProt P00523). Briefly: Inhibition of c-src in by radioactive phosphotransfer assay.
A short description of assay [7]: Inhibition of c-src T338G mutant by radioactive phosphotransfer assay. In outline: as §1
Assay [8] deals with T1, Epidermal growth factor receptor (Homo sapiens, UniProt P00533). Briefly: Inhibition of human recombinant EGFR expressed in baculovirus-infected Sf9 cells by radioactive phosphotransfer assay. Type of assay: cell-based.
T1 sequence (P00533 whole entry): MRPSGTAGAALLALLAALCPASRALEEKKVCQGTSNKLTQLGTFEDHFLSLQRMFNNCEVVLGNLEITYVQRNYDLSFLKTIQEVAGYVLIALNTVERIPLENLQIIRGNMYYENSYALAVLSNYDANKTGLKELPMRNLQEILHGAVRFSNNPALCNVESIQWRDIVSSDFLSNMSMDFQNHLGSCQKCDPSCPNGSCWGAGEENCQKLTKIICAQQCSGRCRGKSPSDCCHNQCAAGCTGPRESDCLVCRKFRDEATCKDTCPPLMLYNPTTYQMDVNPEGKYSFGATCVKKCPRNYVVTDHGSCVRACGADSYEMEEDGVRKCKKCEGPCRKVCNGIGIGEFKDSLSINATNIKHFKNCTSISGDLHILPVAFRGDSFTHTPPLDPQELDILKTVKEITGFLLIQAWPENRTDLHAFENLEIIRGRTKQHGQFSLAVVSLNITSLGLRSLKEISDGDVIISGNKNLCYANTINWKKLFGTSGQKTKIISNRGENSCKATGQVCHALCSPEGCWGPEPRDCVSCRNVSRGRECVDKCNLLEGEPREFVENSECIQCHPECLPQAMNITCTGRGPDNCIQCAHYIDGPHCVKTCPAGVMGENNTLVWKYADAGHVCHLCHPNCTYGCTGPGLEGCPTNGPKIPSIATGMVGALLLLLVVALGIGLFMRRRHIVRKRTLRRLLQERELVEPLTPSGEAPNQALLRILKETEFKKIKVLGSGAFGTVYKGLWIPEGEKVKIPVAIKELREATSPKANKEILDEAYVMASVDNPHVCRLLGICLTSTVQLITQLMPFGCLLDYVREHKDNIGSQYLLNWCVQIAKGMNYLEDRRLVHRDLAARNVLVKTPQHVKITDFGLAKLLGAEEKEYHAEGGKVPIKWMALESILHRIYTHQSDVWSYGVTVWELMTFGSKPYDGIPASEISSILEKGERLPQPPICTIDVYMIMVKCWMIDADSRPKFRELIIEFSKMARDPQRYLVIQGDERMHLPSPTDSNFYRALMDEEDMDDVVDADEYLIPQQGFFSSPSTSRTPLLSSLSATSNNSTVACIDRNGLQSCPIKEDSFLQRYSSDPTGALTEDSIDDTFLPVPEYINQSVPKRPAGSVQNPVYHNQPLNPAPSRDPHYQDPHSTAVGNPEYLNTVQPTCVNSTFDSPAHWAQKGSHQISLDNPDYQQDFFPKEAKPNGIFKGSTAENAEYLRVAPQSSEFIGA
Assay [9] deals with T1, Epidermal growth factor receptor. Nature of the assay: Inhibition of […] EGFR3 phosphorylation transfected in mouse NIH/3T3 cells at 0.1 to 2 uM by radioactive phosphotransfer assay. Type of assay: cell-based. The settings on record: NIH3T3, in the assay text read “immunoblotting” for “radioactive phosphotransfer assay”. In outline:
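Mouse NIH-3T3 fibroblasts lacking detectable endogenous EGFR, retrovirally transduced with analog-sensitive EGFR-as3 and hygromycin-selected, then grown in DMEM/10% FBS. Inhibitor at 0.1, 1.0 or 2.0 µM (1.2% DMSO), with or without EGF 100 ng/ml for 30 min before harvest. Equal lysate protein run on SDS-PAGE; anti-phosphotyrosine (4G10) immunoblot detected by ECL, with EGFR blot alongside.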
Background: In western blotting, separated proteins are transferred to a membrane and probed.

Assay [10] shares this target. Briefly: Inhibition of EGFR3 transfected in EGF-stimulated mouse NIH/3T3 cells assessed as reduction of receptor-mediated Akt phosphorylation at 0.037 to 1 uM by radioactive phosphotransfer assay. Type of assay: cell-based. The note with it: NIH3T3, in the assay text read “immunoblotting” for “radioactive phosphotransfer assay”. In outline: (§2)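 Transduced 3T3:EGFR-as3 cells were serum-starved overnight in 0.5% FBS, then given three-fold inhibitor dilutions from 1 µM to 37 nM (1% DMSO) for 1.5 h. […] Protein-normalised lysates were separated by SDS-PAGE, fluorescence-scanned, then immunoblotted for downstream phosphorylation. Run in duplicate.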

Assay [11] shares this target. The note with it: NIH3T3; at 0.1 to 2 µM.
For assay [12] the target is unchanged. Briefly: Inhibition of EGFR3 transfected in EGF-stimulated mouse NIH/3T3 cells assessed as reduction of receptor-mediated Erk2 phosphorylation at 0.037 to 1 uM by radioactive phosphotransfer assay. It counts as cell-based. The note with it: NIH3T3, in the assay text read “immunoblotting” for “radioactive phosphotransfer assay”. In outline: as §2
Assay [13] shares this target. Briefly: Inhibition of EGFR3 transfected in EGF-stimulated mouse NIH/3T3 cells assessed as reduction of receptor-mediated Erk1 phosphorylation at 0.037 to 1 uM by radioactive phosphotransfer assay. Type of assay: cell-based. The settings on record: NIH3T3, in the assay text read “immunoblotting” for “radioactive phosphotransfer assay”. In outline: as §2

Sequence of Tyrosine-protein kinase Fyn (Homo sapiens, UniProt P06241, T342G) (P06241 2-537 T342G limits assumed): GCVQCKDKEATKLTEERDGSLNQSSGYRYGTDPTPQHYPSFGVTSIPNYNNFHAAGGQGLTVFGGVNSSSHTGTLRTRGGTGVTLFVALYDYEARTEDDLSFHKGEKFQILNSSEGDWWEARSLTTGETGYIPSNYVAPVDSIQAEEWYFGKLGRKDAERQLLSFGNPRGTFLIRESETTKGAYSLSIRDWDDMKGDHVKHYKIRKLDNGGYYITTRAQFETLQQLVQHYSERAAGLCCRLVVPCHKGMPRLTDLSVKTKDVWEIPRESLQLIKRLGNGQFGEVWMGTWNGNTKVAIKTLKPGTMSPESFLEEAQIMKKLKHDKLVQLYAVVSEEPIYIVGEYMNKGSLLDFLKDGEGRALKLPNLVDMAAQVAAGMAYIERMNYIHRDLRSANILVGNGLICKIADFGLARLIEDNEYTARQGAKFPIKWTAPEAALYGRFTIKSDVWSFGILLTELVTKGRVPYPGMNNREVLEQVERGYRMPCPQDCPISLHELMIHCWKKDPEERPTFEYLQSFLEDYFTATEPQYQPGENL
Sequence of Tyrosine-protein kinase Fyn (Homo sapiens, UniProt P06241, S349C) (P06241 2-537 S349C limits assumed): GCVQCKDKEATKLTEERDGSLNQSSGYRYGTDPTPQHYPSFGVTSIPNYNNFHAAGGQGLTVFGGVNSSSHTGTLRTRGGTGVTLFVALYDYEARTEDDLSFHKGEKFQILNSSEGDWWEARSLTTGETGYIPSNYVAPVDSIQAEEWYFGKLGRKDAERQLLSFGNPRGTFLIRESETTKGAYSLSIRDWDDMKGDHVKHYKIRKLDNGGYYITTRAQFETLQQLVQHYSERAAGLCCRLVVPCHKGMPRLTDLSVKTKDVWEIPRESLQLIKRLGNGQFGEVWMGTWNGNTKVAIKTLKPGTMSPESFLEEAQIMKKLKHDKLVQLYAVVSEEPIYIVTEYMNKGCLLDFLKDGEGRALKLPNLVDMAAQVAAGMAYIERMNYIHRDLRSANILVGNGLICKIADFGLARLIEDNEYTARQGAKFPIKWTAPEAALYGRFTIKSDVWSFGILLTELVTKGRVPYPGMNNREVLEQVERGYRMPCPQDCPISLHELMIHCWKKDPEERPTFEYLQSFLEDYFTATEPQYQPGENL

For orientation: IC50 means the concentration that inhibits the measured activity by half. On to `C=CC(=O)Nc1ccc2ncnc(NCc3cccc4ccccc34)c2c1`, for which the half-maximal inhibitory concentration (IC50) is 32000 nM in assay [1]; 1500 nM in assay [2]; 24 nM in [3]; 150 nM in [4]; 1700 nM in assay [5]; > 27000 nM in assay [6]. In addition, in assay [7], the half-maximal inhibitory concentration (IC50) was found to be 123 nM.
Take `C=CC(=O)Nc1ccc2ncnc(NCCc3ccccc3)c2c1`: the IC50 in [1] is 40000 nM; in [2], 3800 nM; in assay [3], 109 nM; in [4], 88 nM; in [5], 1400 nM; in assay [6] it was > 27000 nM. Also, in [7], the IC50 was 551 nM.
In the case of `C=CC(=O)Nc1ccc2ncnc(Nc3cccc(Br)c3)c2c1`, the IC50 in assay [1] is > 300000 nM; in [2], 420 nM; in assay [3], 1 nM; in [4] it was 1 nM; in assay [5], 42 nM; in assay [7], 173 nM.
As to `C=CC(=O)Nc1ccc2ncnc(Nc3ccc(-c4ccccc4)cc3)c2c1`, the IC50 was > 300000 nM in assay [1]; 9700 nM in [2]; 13 nM in assay [3]; 107 nM in assay [4]; 760 nM in [5]; > 27000 nM in [6]. For the same compound, the IC50 in assay [7] was found to be 374 nM.
As to `C=CC(=O)Nc1ccc2ncnc(Nc3ccc(C(C)C)cc3)c2c1`, the IC50 in [1] is > 300000 nM; in [2], 2200 nM; in assay [3] it was 16 nM; in assay [4], 32 nM; in assay [5], 340 nM; in [6], > 27000 nM. Besides, the IC50 in assay [7] amounted to 357 nM.
Consider `CCC(=O)Nc1ccc2ncnc(Nc3ccc(C(C)(C)C)cc3)c2c1`, for which the IC50 is > 300000 nM in assay [1]; 1500 nM in assay [2]; 254 nM in assay [3]; 540 nM in assay [4]; > 300000 nM in assay [5]; > 27000 nM in [6]. In assay [7], the IC50 stood at 218 nM.
Regarding `C=CC(=O)Nc1ccc2ncnc(Nc3ccccc3)c2c1`, the IC50 in assay [1] is 3700 nM; in assay [2], 1100 nM; in [3], 20 nM; in assay [4], 6 nM; in assay [5], 5 nM; in assay [6] it was > 27000 nM. Besides, the IC50 was < 1 nM in assay [8] and 1570 nM in assay [7].
With `C=CC(=O)Nc1ccc2ncnc(Nc3ccc(Br)cc3)c2c1`, the IC50 in assay [1] is > 300000 nM; in [2] it was 4650 nM; in assay [3] it was 37 nM; in [4], 19 nM; in assay [5] it was 34 nM; in assay [6] it was > 27000 nM. In [7], the IC50 stood at 1740 nM.
As for `C=CC(=O)Nc1ccc2ncnc(Nc3ccc4ccccc4c3)c2c1`, the IC50 in [1] is 18100 nM; in assay [2], 1800 nM; in assay [3] it was 13 nM; in assay [4], 3 nM; in assay [5] it was 32 nM; in assay [6] it was > 27000 nM. Also, in assay [7], the IC50 worked out at 1360 nM.
In the case of `C=CC(=O)Nc1ccc2ncnc(Nc3ccc(C(C)(C)C)cc3)c2c1`, the inhibition entry in assay [9], in assay [10], in assay [12] and in [13] was “Active” in each case. In addition, the IC50 in assay [1] is > 300000 nM; in [2] it was 900 nM; in assay [3], 5 nM; in [4], 24 nM; in [5] it was 8400 nM; in [6], > 27000 nM. In addition, the IC50 in assay [8] was 689 nM; in assay [7], 187 nM. Besides, the inhibition result in [11] is “inactive”.
Consider `C=CC(=O)Nc1ccc2ncnc(Nc3cccc4ccccc34)c2c1`, for which the IC50 in assay [1] is 16300 nM; in assay [2], 2100 nM; in assay [3], 27 nM; in assay [4], 30 nM; in [5] it was 670 nM; in [6], 16300 nM. The IC50 in assay [7] worked out at 1270 nM.
